ChEMBL document CHEMBL3244401, “Prostaglandins and congeners. 15. Synthesis and bronchodilator activity of dl-11-deoxy-15- or 16-alkylprostaglandins” (1977)

How the values were obtained:
Assay type in all cases: functional
Cavia porcellus [1] = assay: Bronchodilatory activity in iv dosed Hartley guinea pig assessed as inhibition of serotonin-induced spasm administered 3 to 4 times at 15 mins interval starting 2 mins post challenge
How it was run: (§1)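 Serotonin (7.5-30 μg/kg iv, 12-s injections every 5 min) induced bronchospasm (20-50 cm water rise) in ventilated, urethane/gallamine-treated Hartley guinea pigs (250-500 g). After three matched control spasms, test agent was given iv over 1 min 2 min later, repeated at 15-min intervals, 3-4 log doses. Water was the vehicle for salts and 10% aqueous ethanol for esters. Intratracheal pressure was recorded; ED50 from semilog regression of % variation; ≥4 animals.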

Cavia porcellus [2] = assay: Bronchodilatory activity in Hartley guinea pig assessed as inhibition of acetylcholine-induced spasm at 3.2 mg/kg, iv administered 3 to 4 times at 15 mins interval starting 2 mins post challenge
How it was run: (§2)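 Urethane-anesthetized (1.5 g/kg ip), gallamine-curarized Hartley guinea pigs (either sex, 250-500 g), ventilated at 60 strokes/min. Acetylcholine (40-150 μg/kg, 12-s iv infusions every 5 min) set to raise tracheal pressure 20-50 cm water. Compounds (sodium salts in water; esters in 10% aqueous ethanol) given iv over 1 min. Spasm amplitude expressed as % variation from control. ED50 from semilog regression; ≥4 animals.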

Cavia porcellus [3] = assay: Bronchodilatory activity in iv dosed Hartley guinea pig assessed as lowest dose required for >/= 50% inhibition of histamine-induced spasm administered 3 to 4 times at 15 mins interval starting 2 mins post challenge
How it was run: (§3)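 Hartley guinea pigs (either sex, 250-500 g) under urethane (1.5 g/kg ip) plus iv gallamine, artificially ventilated. Histamine was infused iv for 12 s every 5 min to raise tracheal pressure 20-50 cm water. Salts were given iv in water and esters in 10% aqueous ethanol, 3-4 log-spaced doses. Read-out was % variation in spasm amplitude versus control; ED50 (-50%) by semilog regression; ≥4 animals.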

Cavia porcellus [4] = assay: Bronchodilatory activity in iv dosed Hartley guinea pig assessed as inhibition of acetylcholine-induced spasm administered 3 to 4 times at 15 mins interval starting 2 mins post challenge; how it was run: as §2
Cavia porcellus [5] = assay: Bronchodilatory activity in iv dosed Hartley guinea pig assessed as inhibition of histamine-induced spasm administered 3 to 4 times at 15 mins interval starting 2 mins post challenge; how it was run: as §3
Cavia porcellus [6] = assay: Bronchodilatory activity in Hartley guinea pig assessed as inhibition of histamine-induced spasm at 3.2 mg/kg, iv administered 3 to 4 times at 15 mins interval starting 2 mins post challenge; how it was run: as §3
Cavia porcellus [7] = assay: Bronchodilatory activity in iv dosed Hartley guinea pig assessed as lowest dose required for >/= 50% inhibition of acetylcholine-induced spasm administered 3 to 4 times at 15 mins interval starting 2 mins post challenge; how it was run: as §2
Cavia porcellus [8] = assay: Bronchodilatory activity in Hartley guinea pig assessed as inhibition of serotonin-induced spasm at 3.2 mg/kg, iv administered 3 to 4 times at 15 mins interval starting 2 mins post challenge; how it was run: as §1
Cavia porcellus [9] = assay: Bronchodilatory activity in iv dosed Hartley guinea pig assessed as lowest dose required for >/= 50% inhibition of serotonin-induced spasm administered 3 to 4 times at 15 mins interval starting 2 mins post challenge; how it was run: as §1

Structure (SMILES) | ED50 (Cavia porcellus [1]) [µg/kg] | inhibition in vivo at 3.2 mg/kg (Cavia porcellus [2]) [%] | ED50 (Cavia porcellus [4]) [µg/kg] | ED50 (Cavia porcellus [5]) [µg/kg] | also measured
CCCCC(CC)[C@@H](O)/C=C/C1CCC(=O)[C@@H]1CCCCCCC(=O)O (mixture of isomers) | > 3.2 | < 50 |  |  | ED50 (Cavia porcellus [3]): 32 µg/kg
CCCCC(CC)[C@H](O)/C=C/C1CCC(=O)[C@@H]1CCCCCCC(=O)OCC (mixture of isomers) | 1.11e+09 |  | 145 |  | ED50 (Cavia porcellus [3]): 32 µg/kg
CCCCC(C)[C@H](O)/C=C/C1CCC(=O)[C@@H]1CCCCCCC(=O)O (mixture of isomers) | 346 |  | > 320 |  | ED50 (Cavia porcellus [3]): 320 µg/kg
CCCCC(C)(C)[C@H](O)/C=C/C1CCC(=O)[C@@H]1CCCCOCC(=O)OCC (mixture of isomers) | 123 |  | 96.7 | 69.6 | 
CCCCC(C)[C@@H](O)/C=C/C1CCC(=O)[C@@H]1C/C=C\CCCC(=O)OCC (mixture of isomers) | 9.65 |  | > 320 | 1.37 | 
CCCCC(CC)[C@H](O)/C=C/C1CCC(=O)[C@@H]1C/C=C\CCCC(=O)O (mixture of isomers) | 79.1 | < 50 |  |  | inhibition in vivo at 3.2 mg/kg (Cavia porcellus [6]): < 50%
CCCCC[C@](C)(O)/C=C/C1CCC(=O)[C@@H]1CCCCCCC(=O)O (mixture of isomers) | 6.99 |  |  | 4.24 | ED50 (Cavia porcellus [7]): 3.2 µg/kg
CCCCC(C)(C)[C@@H](O)/C=C/C1CCC(=O)[C@@H]1CCCCCC(C)C(=O)O (mixture of isomers) |  | < 50 |  |  | inhibition in vivo at 3.2 mg/kg (Cavia porcellus [8]): < 50%; inhibition in vivo at 3.2 mg/kg (Cavia porcellus [6]): < 50%
CCCCC[C@](C)(O)/C=C/C1CCC(=O)[C@@H]1CCCCOCC(=O)OCC (mixture of isomers) | 78.8 |  | 618 | 282 | 
CCCCC(CC)[C@H](O)/C=C/C1CCC(=O)[C@@H]1CCCCCCC(=O)O (mixture of isomers) | 9.77 |  | 113 |  | ED50 (Cavia porcellus [3]): 32 µg/kg
CCCCC(CC)[C@@H](O)/C=C/C1CCC(=O)[C@@H]1C/C=C\CCCC(=O)O (mixture of isomers) | 2.21e+09 | < 50 |  |  | inhibition in vivo at 3.2 mg/kg (Cavia porcellus [6]): < 50%
CCCCC(C)(C)[C@H](O)/C=C/C1CCC(=O)[C@@H]1CCCCOCC(=O)O (mixture of isomers) | 185 |  | 550 |  | 
CCCCC(C)(C)[C@@H](O)/C=C/C1CCC(=O)[C@@H]1CCCCCC(C(=O)OCC)c1ccccc1 (mixture of isomers) |  | < 50 |  |  | inhibition in vivo at 3.2 mg/kg (Cavia porcellus [8]): < 50%; inhibition in vivo at 3.2 mg/kg (Cavia porcellus [6]): < 50%
CCCCC[C@H](O)/C=C/C1CCC(=O)[C@@H]1CCCCCCC(=O)O (mixture of isomers) | 397 |  | > 32 | 3.4 | 
CCCCC(C)(C)[C@@H](O)/C=C/C1CCC(=O)[C@@H]1CCCCOCC(=O)O (mixture of isomers) |  |  | 558 | 373 | ED50 (Cavia porcellus [9]): 32 µg/kg
CCCCC(C)[C@H](O)/C=C/C1CCC(=O)[C@@H]1C/C=C\CCCC(=O)OCC (mixture of isomers) | 179000 | < 50 |  | 65700 | 
CCCCC(C)(C)[C@H](O)/C=C/C1CCC(=O)[C@@H]1CCCCCC(C(=O)O)c1ccccc1 (mixture of isomers) |  | < 50 |  |  | inhibition in vivo at 3.2 mg/kg (Cavia porcellus [8]): < 50%; inhibition in vivo at 3.2 mg/kg (Cavia porcellus [6]): < 50%
CCCCC(C)[C@H](O)/C=C/C1CCC(=O)[C@@H]1CCCCCCC(=O)OCC (mixture of isomers) |  | < 50 |  |  | ED50 (Cavia porcellus [9]): 320 µg/kg; ED50 (Cavia porcellus [3]): 32000 µg/kg
CCCCC(C)(C)[C@@H](O)/C=C/C1CCC(=O)[C@@H]1CCCCCCC(=O)O (mixture of isomers) | 19 |  | 135 | 107 | 
CCCCC(C)(C)[C@H](O)/C=C/C1CCC(=O)[C@@H]1CCCCCC(C)C(=O)O (mixture of isomers) |  | < 50 |  |  | inhibition in vivo at 3.2 mg/kg (Cavia porcellus [8]): < 50%; inhibition in vivo at 3.2 mg/kg (Cavia porcellus [6]): < 50%
CCCCC(C)(C)[C@H](O)/C=C/C1CCC(=O)[C@@H]1CCCCCC(C(=O)OCC)c1ccccc1 (mixture of isomers) |  | < 50 |  |  | inhibition in vivo at 3.2 mg/kg (Cavia porcellus [8]): < 50%; inhibition in vivo at 3.2 mg/kg (Cavia porcellus [6]): < 50%
CCCCC(C)[C@H](O)/C=C/C1CCC(=O)[C@@H]1C/C=C\CCCC(=O)O (mixture of isomers) | 1.35 |  | 1.63 | 108000 | 
CCCCC[C@](C)(O)/C=C/C1CCC(=O)[C@@H]1CCCCOCC(=O)O (mixture of isomers) | 121 |  | 73.7 | 25.6 | 
CCCCC(C)(C)[C@@H](O)/C=C/C1CCC(=O)[C@@H]1CCCCOCC(=O)OCC (mixture of isomers) | 209 |  | 349 | 194 | 
CCCCC(C)(C)[C@@H](O)/C=C/C1CCC(=O)[C@@H]1CCCCCC(C(=O)O)c1ccccc1 (mixture of isomers) |  | < 50 |  |  | inhibition in vivo at 3.2 mg/kg (Cavia porcellus [8]): < 50%; inhibition in vivo at 3.2 mg/kg (Cavia porcellus [6]): < 50%
CCCCC(CC)[C@@H](O)/C=C/C1CCC(=O)[C@@H]1CCCCCCC(=O)OCC (mixture of isomers) | 1.74e+09 | < 50 |  | 2.7e+09 | 
CCCCC(C)[C@@H](O)/C=C/C1CCC(=O)[C@@H]1C/C=C\CCCC(=O)O (mixture of isomers) | 39.9 |  | 87.5 | 2.99 | 
CCCCC(C)[C@@H](O)/C=C/C1CCC(=O)[C@@H]1CCCCCCC(=O)OCC (mixture of isomers) | 99.3 |  | 396 |  | ED50 (Cavia porcellus [3]): 32000 µg/kg
CCCCC(C)[C@@H](O)/C=C/C1CCC(=O)[C@@H]1CCCCCCC(=O)O (mixture of isomers) | 7.01 |  | 9.89 | 73.2 | 
CCCCC(C)(C)[C@H](O)/C=C/C1CCC(=O)[C@@H]1CCCCCCC(=O)O (mixture of isomers) | 25.9 |  | 42.9 | 4.17 | 
